# Compound activity as filed in PubChem BioAssay.
# Lmaj promast: Leishmania major promastigote growth inhibition; Leishmania major promastigotes, resazurin fluorescence viability; inhibition, % at 10 µM; 9% of 200,000 active; AID 1063; in the data active = inhibition above about 50%;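 also: promastigotes grown with compound for 44 hours at 28 °C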
# Ba/F3 V617F tox: reduce viability of Ba/F3 cells dependent on JAK2V617F; Ba/F3 EpoR-JAK2V617F viability, ATP luminescence; inhibition, % at 5.6 µM; 1.1% of 220,000 active; AID 1446;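 active = inhibition above the campaign mean plus 3 SD over all tested compounds, cut at about 24% in these data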;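 also: cytokine-independent growth of Ba/F3 cells driven by EpoR plus mutant JAK2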
# bCat nuc transl: modulators of beta-catenin nuclear translocation; HeLa beta-catenin nuclear translocation, immunofluorescence imaging; nuclear translocation activity, % at 5 µM; 0.3% of 190,000 active; AID 1665;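 active = nuclear translocation activity above 50% at 5 µM, with a well cell count of 50 or more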;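 also: per-cell ratio of nuclear to cytoplasmic median beta-catenin stain intensity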
#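 System: Human HeLa cells, endogenous beta-catenin | Compound dosing: 5 µM primary, 0.02–20 µM confirmation | Timing: 24 h compound exposure at 37°C, 5% CO2 | Measured by: Fluorescence imaging of beta-catenin antibody stain plus DAPI | Read-out basis: % activation of per-cell nuclear versus cytoplasmic median beta-catenin signal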
# APP transl inh: APP translation inhibition | inhibition, % at 2 µM | SH-SY5Y APP 5'UTR-luciferase reporter, luminescence | 0.82% of 190,000 active | AID 1285;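 active = inhibition above a set limit, derived from the sample mean plus 3 SD, cut at about 45% in these data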
# BaF3 parental: reduces parental Ba/F3 cell viability, JAK2V617F counter-screen; 1.1% of 220,000 active; inhibition, % at 5.6 µM; CellTiter-Glo ATP luminescence;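 active = inhibition above a per-campaign cutoff, the mean inhibition of all tested compounds plus 3 SD, cut at about 27% in these data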
# MT stabilizer: microtubule stabilization, imaging screen; HeLa tubulin immunostaining HCS, 24 h; share of cells brighter than vehicle mean+2SD; 0.83% of 200,000 active; % tubulin-high responders, % at 10 µM;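 active = plate Z-score above 3 for both tubulin-high and condensed-nucleus cell shares, with cell loss under 80%, at 10 µM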;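 also: anti alpha tubulin signal scored within the nucleus-defined area of each cell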
# Numbers stand for hits; i = inactive; nt = no result shown. Most compounds without a hit are left out; they make up all but 9.6% or so of the library.
SMILES,Lmaj promast,Ba/F3 V617F tox,bCat nuc transl,APP transl inh,BaF3 parental,MT stabilizer
Cc1ccccc1NC(=O)N(CCc1nc2ccccc2[nH]1)Cc1ccccc1,58,i,i,i,i,i
Cc1c(NC(=O)/C(C#N)=C/c2cccs2)c(=O)n(-c2ccccc2)n1C,67,i,nt,i,i,i
Cc1ccc(S(=O)(=O)N(CC(=O)Nc2ccccc2C(=O)O)c2ccccc2)cc1,i,i,i,i,i,i
c1ccc(Nc2ccc(-n3ccnc3)nn2)cc1,i,i,i,i,i,i
CCN1C(=O)c2cccc3c(S(=O)(=O)NCc4ccccn4)ccc1c23,65,i,i,i,i,i
CCN(CC)c1ccc2c(C)c(CN3CCOCC3)c(=O)oc2c1,100.2,i,i,i,i,i
O=c1cc(CS(=O)(=O)c2ccccc2)nc(-c2ccncc2)[nH]1,i,i,i,i,i,i
CCC(=O)c1ccc(OCC(=O)N2CCCC2)c(OC)c1,i,i,i,i,i,i
COCCCn1c(SCC(=O)Nc2ccc(C(=O)OC)cc2)nc2ccccc2c1=O,89,i,i,i,i,i
CC1(C)CC(N2CCCC2)=CC(=[N+]2CCCC2)C1,99.3,79.2,i,i,68.6,i
COc1ccc(/C=N/NC(=O)c2ccc3ccccc3c2)cc1OS(=O)(=O)c1ccc(NC(C)=O)cc1,i,i,109,72,i,i
COc1cccc(/C=N/NC(=O)c2cc3c(OC)c(OC)ccc3[nH]2)c1OC,73,54,i,57,42,i
Cn1c(O)c(N=NC(=S)Nc2ccccc2F)c2cc(S(=O)(=O)N3CCOCC3)ccc21,i,i,i,46,i,i
O=C(NCCCN1CCOCC1)c1cc2ccccc2o1,79,i,i,i,i,i
O=C(NCc1cccnc1)C(=O)NCC(c1ccco1)N1CCN(c2ccc(F)cc2)CC1 (centres undefined),i,i,i,i,i,i
CCOC(=O)c1cnc2c(F)ccc(F)c2c1Sc1ccccc1,nt,i,i,nt,i,nt
O=C1/C(=C\c2ccccc2)CCc2c1[nH]c1ccccc21,i,i,i,i,i,21.3
Cc1onc(C(=O)NCc2ccccn2)c1[N+](=O)[O-],i,i,i,i,i,i
CSc1nc2nccc(/C=C\c3ccccc3)n2n1,85.6,i,nt,i,i,i
CC(=O)c1sc(-c2c(C)nc3sccn23)nc1C1CCCC1,nt,nt,i,nt,nt,nt
CCOC(=O)C1(CCCc2ccccc2)CCN(C2CCSCC2)CC1,85,i,i,i,i,i
CCCCN(CC)CCCNC(=S)Nc1ccc2nc(N3CCN(C)CC3)cc(C)c2c1,56.2,i,i,i,i,i
COc1ccc(/C=C(/C(=O)c2ccc(Cl)cc2Cl)n2cncn2)cc1,i,i,i,i,i,i
CC(=O)c1c(C)[nH]c(C(=O)COC(=O)c2cc(S(=O)(=O)N(C)c3ccccc3)ccc2Cl)c1C,i,i,i,i,i,i
C/C(CC(=O)Nc1ccc(Cl)c(Cl)c1)=N\NC(N)=S,62,i,nt,i,i,i
SMILES,Lmaj promast,Ba/F3 V617F tox,bCat nuc transl,APP transl inh,BaF3 parental,MT stabilizer
CNc1ncc(Cc2ccccc2)s1,i,i,i,i,i,i
O=C(NCC(c1cccnc1)N1CCN(c2ccc(F)cc2)CC1)C1CCCCC1 (centres undefined),74,i,i,i,i,i
N#Cc1c(NC(=S)NC(=O)c2ccccc2)sc2c1CCCC2,i,i,i,i,i,i
CCN(CC)C(=O)c1sc(NC(=O)Cc2ccc(OC)cc2)c(C#N)c1C,84.6,i,i,i,i,i
O=C(Nc1cccnc1)c1ccc(Oc2ccccc2)cc1,90,i,i,i,i,i
CN(C)CCN(Cc1ccc(Cl)cc1)c1ccccn1,99,i,nt,i,i,i
Clc1cccc(Cl)c1COc1ccccc1CNn1cnnc1,i,i,i,i,i,22
COc1ccc(CC(=O)N2CCCC(CNC(=O)c3ccccc3Cl)C2)cc1 (centres undefined),i,i,i,i,i,i
CCOC(=O)CSc1nc2cc(C(F)(F)F)cnc2n1C,nt,i,i,nt,i,nt
Cc1cc(N2CC(C)OC(C)C2)n2cc(-c3ccccc3)nc2n1 (centres undefined),i,i,i,i,i,i
Cc1cc(C(=O)CSc2nc(N)cc(=O)[nH]2)c(C)n1-c1ccc(OC(F)F)cc1,98,40,i,i,52,i
Cc1ccc(-c2cc(C(=O)Nc3cc(C)on3)c3ccccc3n2)cc1,i,i,i,i,i,i
CC(Sc1nnc(-c2ccccc2Br)n1-c1cccc(C(F)(F)F)c1)C(N)=O (centres undefined),i,i,i,i,i,i
COc1ccc2nc(Nc3nc(CSc4ccc(C)cc4)cc(=O)[nH]3)nc(C)c2c1,65,i,i,i,i,i
O=S(=O)(Nc1cc2nc3ccccc3nc2n1Cc1ccccc1)c1ccc(Cl)cc1,i,i,i,i,i,i
CC(C)N1C/C(=C/c2cccnc2)C(=O)/C(=C/c2cccnc2)C1,100,i,i,i,i,i
C/C(=C\C(=O)OCC(=O)NCc1ccccc1)C(=O)OCC(=O)NCc1ccccc1,i,i,i,i,i,i
CC12CCC(C(=O)N(Cc3ccccc3)Cc3ccccc3)(OC1=O)C2(C)C (centres undefined),71.5,i,nt,i,i,i
O=c1c2ccccc2c(C=Nc2cccc(S(=O)(=O)NCc3ccco3)c2)c(O)n1-c1ccc(Cl)cn1,51,i,i,i,i,i
N#Cc1c(NC(=O)c2cccnc2)sc2c1CCC2,i,41,nt,i,42,i
CCCCC(=O)Nc1cc(-c2nc3ncccc3o2)ccc1C,99,i,i,i,i,i
COc1ccc(C(=O)c2sc3nc(C)cc(-c4cccs4)c3c2N)cc1OC,i,i,i,i,i,i
CN(CCO)C1=NS(=O)(=O)c2cc([N+](=O)[O-])ccc21,i,i,i,i,i,i
C=CCNC(=S)/C(=C(/[O-])c1ccc([N+](=O)[O-])cc1)[n+]1ccccc1,i,i,i,i,i,i
COc1ccc(OC)c(C(C)NC(=O)Nc2cccc(C(C)=O)c2)c1 (centres undefined),i,i,i,i,i,i
Cc1ncc(C[n+]2csc(CCOC(=O)C34CC5CC(CC(C5)C3)C4)c2C)c(N)n1,i,i,i,i,i,i
COc1ccc(NC(=O)N2CCN(c3nc4ccccc4n3C(C)C)CC2)cc1,i,i,i,i,i,i
O=C(CSc1ncnc2ccccc12)c1ccc2c(c1)OCCO2,i,i,i,i,i,i
O=C(NCC1CCN(c2ccc(S(=O)(=O)N3CCOCC3)cc2)CC1)c1cccc(Cl)c1,97,i,nt,i,i,i
